Measured values as given in ChEMBL document CHEMBL1131294, “Universal template approach to drug design: polyamines as selective muscarinic receptor antagonists” (J Med Chem, 1998).

Legend:
[1] = molecular target: Muscarinic acetylcholine receptor M3 (Cavia porcellus, UniProt Q8VH26); test: Antagonist affinity evaluated against Muscarinic acetylcholine receptor M3 in isolated guinea pig longitudinal Ileum.; format: functional, tissue-based; settings: read-out: pA2 (converted)
Outline: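 Guinea pig left atria (M2, negative inotropism, electrically driven at 1 Hz) and ileum longitudinal muscle (M3, contraction). Agonist: arecaidine propargyl ester. Ileum: isotonic recording, at least 30 min equilibration. APE curves (0.01-0.5 µM) taken at 30-min intervals, the second curve serving as control. After 60 min antagonist incubation the curve was repeated. Dose ratios at agonist EC50, 3-6 antagonist concentrations, 4-6 replicates each; pA2 from Schild plots constrained to slope -1.0.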

[2] = molecular target: T1, Muscarinic acetylcholine receptor M4 (Rattus norvegicus, UniProt P08485); test: […] to Muscarinic acetylcholine receptor M4
T1 sequence (P08485 whole entry): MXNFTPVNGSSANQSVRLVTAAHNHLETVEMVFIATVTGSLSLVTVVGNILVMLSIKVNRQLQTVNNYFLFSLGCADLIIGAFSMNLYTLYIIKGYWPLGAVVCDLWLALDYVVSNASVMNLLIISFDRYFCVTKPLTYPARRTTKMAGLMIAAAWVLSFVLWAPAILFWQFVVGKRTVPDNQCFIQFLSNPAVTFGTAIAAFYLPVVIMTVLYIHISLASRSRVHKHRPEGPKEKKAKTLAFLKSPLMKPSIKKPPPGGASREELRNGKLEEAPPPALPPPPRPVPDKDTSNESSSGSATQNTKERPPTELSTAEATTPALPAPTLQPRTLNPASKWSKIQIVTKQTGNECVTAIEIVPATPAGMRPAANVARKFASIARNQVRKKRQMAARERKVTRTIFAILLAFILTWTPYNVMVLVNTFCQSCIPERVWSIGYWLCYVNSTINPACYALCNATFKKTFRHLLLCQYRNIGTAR
Outline: (§1)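 Competition against 0.7-0.8 nM [3H]NMS using homogenates of rat heart (M2) or submaxillary gland (M3), 500 µg protein each, or NG 108-15 cells (M4), 600 µg protein. Incubation 2 h at 25 °C in 50 mM sodium phosphate pH 7.4 with 2 mM MgCl2 and 1% BSA. Nonspecific binding defined with 10 µM atropine. Filtration; Ki by Cheng-Prusoff; at least three experiments, each in triplicate.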

[3] = molecular target: Muscarinic acetylcholine receptor M3 (Rattus norvegicus, UniProt P08483); test: Inhibition of [3H]NMS binding to rat submaxillary gland Muscarinic acetylcholine receptor M3; outline: as §1
[4] = molecular target: T2, Muscarinic acetylcholine receptor M1 (Rattus norvegicus, UniProt P08482); test: Binding affinity for rat cortex Muscarinic acetylcholine receptor M1
T2 sequence (P08482 whole entry): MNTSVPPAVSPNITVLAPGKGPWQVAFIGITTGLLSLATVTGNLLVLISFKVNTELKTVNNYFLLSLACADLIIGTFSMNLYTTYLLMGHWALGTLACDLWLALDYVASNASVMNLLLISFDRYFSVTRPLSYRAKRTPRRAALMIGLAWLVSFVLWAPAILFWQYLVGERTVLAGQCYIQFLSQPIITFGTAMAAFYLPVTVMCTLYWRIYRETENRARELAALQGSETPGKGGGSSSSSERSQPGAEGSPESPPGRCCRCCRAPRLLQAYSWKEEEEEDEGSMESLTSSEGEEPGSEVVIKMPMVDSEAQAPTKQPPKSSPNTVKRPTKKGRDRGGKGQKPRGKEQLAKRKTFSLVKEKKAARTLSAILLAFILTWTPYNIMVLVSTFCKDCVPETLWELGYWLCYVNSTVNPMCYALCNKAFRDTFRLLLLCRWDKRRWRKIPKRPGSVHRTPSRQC
Outline: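 Rat cerebral cortex homogenate (200 µg protein) competed against 5 nM [3H]pirenzepine. Incubation 2 h at 25 °C in 50 mM sodium phosphate pH 7.4 with 2 mM MgCl2 and 1% BSA. Nonspecific binding defined with 10 µM atropine. Filtration on PEI-soaked glass-fiber filters. Ki by Cheng-Prusoff; at least three experiments, each in triplicate.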

[5] = molecular target: T3, Muscarinic acetylcholine receptor M2 (Rattus norvegicus, UniProt P10980); test: Inhibition of [3H]NMS binding to rat heart Muscarinic acetylcholine receptor M2
T3 sequence (P10980 whole entry): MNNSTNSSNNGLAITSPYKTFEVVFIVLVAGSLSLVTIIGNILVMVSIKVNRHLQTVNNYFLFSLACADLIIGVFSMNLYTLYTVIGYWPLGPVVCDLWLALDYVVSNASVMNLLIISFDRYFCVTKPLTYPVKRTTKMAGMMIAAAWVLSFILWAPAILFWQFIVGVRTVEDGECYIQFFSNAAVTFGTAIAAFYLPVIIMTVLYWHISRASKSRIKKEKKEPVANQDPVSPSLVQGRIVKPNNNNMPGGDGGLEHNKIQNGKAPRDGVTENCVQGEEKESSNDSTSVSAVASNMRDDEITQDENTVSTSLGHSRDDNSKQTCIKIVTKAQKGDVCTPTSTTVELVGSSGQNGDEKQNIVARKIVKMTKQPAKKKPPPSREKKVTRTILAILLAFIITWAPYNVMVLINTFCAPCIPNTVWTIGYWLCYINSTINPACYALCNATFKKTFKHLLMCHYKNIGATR

[6] = molecular target: Muscarinic acetylcholine receptor M2 (Cavia porcellus); test: Antagonist affinity evaluated against Muscarinic acetylcholine receptor M2 in isolated guinea pig left atrium; settings: read-out: pA2 (converted)

Chain of Muscarinic acetylcholine receptor M3 (Cavia porcellus, UniProt Q8VH26) (Q8VH26 whole entry): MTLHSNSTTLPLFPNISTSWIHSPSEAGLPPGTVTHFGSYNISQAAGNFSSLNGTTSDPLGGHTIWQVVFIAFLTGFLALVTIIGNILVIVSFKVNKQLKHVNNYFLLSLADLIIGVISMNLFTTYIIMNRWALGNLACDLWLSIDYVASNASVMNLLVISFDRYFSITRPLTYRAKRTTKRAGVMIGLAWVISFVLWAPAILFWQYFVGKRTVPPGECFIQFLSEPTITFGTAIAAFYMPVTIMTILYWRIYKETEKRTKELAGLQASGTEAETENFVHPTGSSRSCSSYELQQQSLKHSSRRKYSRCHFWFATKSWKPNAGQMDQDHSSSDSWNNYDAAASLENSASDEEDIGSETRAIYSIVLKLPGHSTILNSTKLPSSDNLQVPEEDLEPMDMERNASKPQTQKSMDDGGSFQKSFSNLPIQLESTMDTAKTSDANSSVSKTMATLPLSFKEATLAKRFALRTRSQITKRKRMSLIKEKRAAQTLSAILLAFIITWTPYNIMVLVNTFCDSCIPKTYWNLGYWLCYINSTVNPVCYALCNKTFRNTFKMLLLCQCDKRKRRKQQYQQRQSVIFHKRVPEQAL
Chain of Muscarinic acetylcholine receptor M3 (Rattus norvegicus, UniProt P08483) (P08483 whole entry): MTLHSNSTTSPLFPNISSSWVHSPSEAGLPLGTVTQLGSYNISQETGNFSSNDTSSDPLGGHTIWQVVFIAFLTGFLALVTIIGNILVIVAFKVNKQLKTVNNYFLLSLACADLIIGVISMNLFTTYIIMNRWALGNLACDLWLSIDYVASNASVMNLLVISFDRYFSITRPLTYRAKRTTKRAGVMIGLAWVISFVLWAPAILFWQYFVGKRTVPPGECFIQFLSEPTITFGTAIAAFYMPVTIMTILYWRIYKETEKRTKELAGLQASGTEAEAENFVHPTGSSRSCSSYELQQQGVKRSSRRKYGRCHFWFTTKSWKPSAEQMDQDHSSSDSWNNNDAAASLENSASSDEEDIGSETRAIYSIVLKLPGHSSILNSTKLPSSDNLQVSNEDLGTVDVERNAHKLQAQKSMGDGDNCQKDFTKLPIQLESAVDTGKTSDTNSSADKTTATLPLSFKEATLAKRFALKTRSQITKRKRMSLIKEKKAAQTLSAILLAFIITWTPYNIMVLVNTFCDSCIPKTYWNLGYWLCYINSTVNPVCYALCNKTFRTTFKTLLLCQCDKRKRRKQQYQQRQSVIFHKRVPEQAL

Compound	Kb [1] [nM]	Ki [2] [nM]	Ki [3] [nM]	Ki [4] [nM]	Ki [5] [nM]	Kb [6] [nM]
CN(CCCCCCN)CCCCCCCCN(C)CCCCCCNCC(=O)N1c2ccccc2C(=O)Nc2cccnc21	275	15.8	331	4.37		
CN(CCCCCCCCN(C)CCCCCCN(CC(=O)N1c2ccccc2NC(=O)c2cccnc21)CC(=O)N1c2ccccc2NC(=O)c2cccnc21)CCCCCCNCC(=O)N1c2ccccc2NC(=O)c2cccnc21	912	39.8	398	12.6	0.912	2.51
CN(CCCCCCCCN(C)CCCCCCNCC(=O)N1c2ccccc2NC(=O)c2cccnc21)CCCCCCNCC(=O)N1c2ccccc2NC(=O)c2cccnc21	537	36.3	2570	14.5	20.9	5.25
CN(CCCCCCCCN(C)CCCCCCN(CC(=O)N1c2ccccc2NC(=O)c2cccnc21)CC(=O)N1c2ccccc2NC(=O)c2cccnc21)CCCCCCN(CC(=O)N1c2ccccc2NC(=O)c2cccnc21)CC(=O)N1c2ccccc2NC(=O)c2cccnc21	1620	158	2510	25.1		
CN(CCCCCCCCN(C)CCCCCCN(CC(=O)N1c2ccccc2NC(=O)c2ccccc21)CC(=O)N1c2ccccc2NC(=O)c2ccccc21)CCCCCCNCC(=O)N1c2ccccc2NC(=O)c2ccccc21	44.7	41.7	110	0.955	0.437	0.2
CN(CCCCCCCCN(C)CCCCCCNCC(=O)N1c2ccccc2NC(=O)c2ccccc21)CCCCCCNCC(=O)N1c2ccccc2NC(=O)c2ccccc21	112	2.82	115	14.8		
CN(CCCCCCCCN(C)C(=O)CCCCCNCCCC(=O)N1c2ccccc2C(=O)Nc2cccnc21)C(=O)CCCCCN	1.86					0.457
CN(CCCCCCN)CCCCCCCCN(C)CCCCCCNCCCC(=O)N1c2ccccc2C(=O)Nc2cccnc21	4.79	1.45	3.02	0.501		
CN(CCCCCCN)CCCCCCCCN(C)CCCCCCNCCC(=O)N1c2ccccc2C(=O)Nc2cccnc21	17					2.69
CN(CCCCCCCCN(C)C(=O)CCCCCNCC(=O)N1c2ccccc2C(=O)Nc2cccnc21)C(=O)CCCCCNCC(=O)N1c2ccccc2C(=O)Nc2cccnc21	72.4					0.501
CN(CCCCCCCCN(C)C(=O)CCCCCN(CC(=O)N1c2ccccc2C(=O)Nc2cccnc21)CC(=O)N1c2ccccc2C(=O)Nc2cccnc21)C(=O)CCCCCN	7240					5620
CN(CCCCCCN)CCCCCCCCN(C)CCCCCCNCCCCC(=O)N1c2ccccc2C(=O)Nc2cccnc21	19.5					0.977
CN(CCCCCCCCN(C)C(=O)CCCCCNCCCCC(=O)N1c2ccccc2C(=O)Nc2cccnc21)C(=O)CCCCCN	13.8	63.1	70.8	63.1		
CN(CCCCCCCCN(C)C(=O)CCCCCN(CC(=O)N1c2ccccc2C(=O)Nc2cccnc21)CC(=O)N1c2ccccc2C(=O)Nc2cccnc21)C(=O)CCCCCN(CC(=O)N1c2ccccc2C(=O)Nc2cccnc21)CC(=O)N1c2ccccc2C(=O)Nc2cccnc21	2140					17.8
CN(CCCCCCCCN(C)C(=O)CCCCCNCCC(=O)N1c2ccccc2C(=O)Nc2cccnc21)C(=O)CCCCCN	18.2					9.12
CN(CCCCCCCCN(C)C(=O)CCCCCNCC(=O)N1c2ccccc2C(=O)Nc2cccnc21)C(=O)CCCCCN	437	20	158	316	44.7	9.77
CN(CCCCCCCCN(C)C(=O)CCCCCN(CC(=O)N1c2ccccc2C(=O)Nc2cccnc21)CC(=O)N1c2ccccc2C(=O)Nc2cccnc21)C(=O)CCCCCNCC(=O)N1c2ccccc2C(=O)Nc2cccnc21	550	158	5750	50.1		
COc1ccccc1CNCCCCCCNCCCCCCCCNCCCCCCNCc1ccccc1OC [METHOCTRAMINE]	363	32.4	955			
CN(CCCCCCCCN(C)CCCCCCN(CC(=O)N1c2ccccc2C(=O)Nc2cccnc21)CC(=O)N1c2ccccc2C(=O)Nc2cccnc21)CCCCCCNCC(=O)N1c2ccccc2C(=O)Nc2cccnc21 [TRIPITRAMINE]		11.5	148	3.55		
